Experimental data collected from several papers.
Protocols differ between the studies behind these lines.
Target: Myosin light chain kinase, smooth muscle (MYLK, Homo sapiens, UniProt Q15746)

The remaining binding of O=C(c1ccc(Nc2ncc(Cl)c(-c3cc4ccccc4s3)n2)cc1)N1CCC(N2CCCC2)CC1 is reported as 54% (binding, competition with immobilised ligand; 1 µM).
With COc1cnc(Nc2cccc(S(N)(=O)=O)c2)nc1N1CCN(c2ccccc2)CC1 the remaining binding was 70% (binding, competition with immobilised ligand; 1 µM).
With C[C@H]1CCN(c2nccc(-c3cnn4ncccc34)n2)C1 the remaining binding was 91% (binding; 1 µM).
For O=C(NCCCN1CCOCC1)c1ccc(Nc2nccc(-c3cc4ccccc4s3)n2)cc1, the remaining binding was 94% (binding, competition with immobilised ligand; 1 µM).
The remaining binding of CN(c1nccc(-c2cnn3ncccc23)n1)C1CC1 is reported as 100% (binding; 1 µM).
C=CC(=O)N1CCC(C(=O)NCC(=O)N2CCN(c3nc(-c4cnc(N)nc4C(F)F)nc(N4CCOCC4)n3)CC2)CC1 gave a remaining binding of 61% (binding, competition with immobilised ligand; 1 µM).
For Cc1cnc(Nc2ccc(C(=O)N3CCC(N4CCCC4)CC3)cc2)nc1-c1cc2ccccc2s1, the remaining binding was 15% (binding, competition with immobilised ligand; 1 µM).
For O=C(NCc1ncc(C(F)(F)F)cc1Cl)c1ccc2c(c1)C1(CCS(=O)(=O)CC1)[C@H](C1CC1)N2S(=O)(=O)c1ccc(F)cc1, the remaining binding was 77% (cell-free assay, competition with immobilised ligand; 1 µM).
N[C@H]1CCN(c2nccc(-c3cnn4ncccc34)n2)C1 gave a remaining binding of 81% (binding; 1 µM).
The remaining binding of CNC(=O)[C@@H]1CC[C@@H](n2c(-c3ccc4cnccc4c3)nc3ccc(C(=O)NCc4cccc(C(N)=O)c4)cc32)C1 is reported as 100% (binding, competition with immobilised ligand; 1 µM).
With Cc1cc(C)c(-n2ccn3nc(-c4cccnc4)cc23)cc1NC(=O)c1cc(C#N)cc(S(F)(F)(F)(F)F)c1 the remaining binding was 57.7% (cell-free assay, competition with immobilised ligand; 0.1 µM).
With F[C@@H]1CCN(c2nccc(-c3cnn4ncccc34)n2)C1 the remaining binding was 72% (binding; 1 µM).
With COc1ncc2cc3ccccc3nc2c1C#N the remaining binding was 92% (binding, competition with immobilised ligand; 5 µM).
With FC(F)(F)c1ccc2c(c1)nc(-c1cccnc1)n2C1CC1 the remaining binding was 100% (cell-free assay, competition with immobilised ligand; 1 µM).
CN(C)c1nccc(-c2cnc3ncccn23)n1 gave a remaining binding of 94% (binding; 1 µM).
The remaining binding of O=C(O)[C@@H]1[C@@H](Cn2nnc3ccccc3c2=O)CC[C@H]1C(=O)c1ccc(OCCC2CCOCC2)cc1 is reported as 100% (cell-free assay, competition with immobilised ligand; 1 µM).
For O=C(NCC1CCOCC1)c1n[nH]cc1NC(=O)c1c(F)cccc1F, the remaining binding was 70% (binding, competition with immobilised ligand; 1 µM).
C[C@@H]1CN(c2cc(-c3nn(C)c4ccc(OC5(C)CC5)cc34)ncn2)C[C@H](C)O1 has a remaining binding of 64% (cell-free assay, competition with immobilised ligand; 1 µM).
The remaining binding of Nc1ncc2c(n1)-c1c([nH]c3ccc(C#CC4CC4)cc13)CCCC2 is reported as 92% (binding, competition with immobilised ligand; 1 µM).
The remaining binding of CO[C@@H](C)c1c(Nc2ccc([C@H](N(C)C(=O)C3CCS(=O)(=O)CC3)C(F)(F)F)cc2)cnc2cc(Cl)nn12 is reported as 95% (cell-free assay, competition with immobilised ligand; 1 µM).
With COc1ccnn2ncc(-c3ccnc(N(C)C)n3)c12 the remaining binding was 100% (binding; 1 µM).
